Measured values gathered from unrelated publications.
Each line is one published result; the experiments were not run side by side.

SMILES | host | medium | route | dose | notes | Cmax
CCN1CCN(Cc2ccc(NC(=O)c3ccc(C)c(NC(=O)c4cncc(-c5cccs5)c4)c3)cc2C(F)(F)F)CC1 | mouse | plasma | intraperitoneal | 10 mg/kg | single dose | 488 ng/mL
O=C1CCN2C(=O)c3ccccc3C2C(=O)Nc2ccccc21 (centres unmarked) | male Swiss mouse | plasma | oral | 100 mg/kg |  | 617 nM
CC(=O)O[C@@]12CO[C@@H]1C[C@H](O)[C@@]1(C)C(=O)[C@H](O)C3=C(C)[C@@H](OC(=O)[C@H](O)[C@@H](NC(=O)OC(C)(C)C)c4ccccc4)C[C@@](O)([C@@H](OC(=O)c4ccccc4)[C@H]21)C3(C)C | male Kunming mouse | plasma | oral | 20 mg/kg |  | 4.1 ng/mL
C=CS(=O)(=O)c1ccc(Nc2nc(OCC3CCCCC3)c3nc[nH]c3n2)cc1 | male BALB/c mouse | plasma | intraperitoneal | 20 mg/kg | single dose | 190 ng/mL
O=C(COc1ccc(N2C(=O)[C@@H]3[C@@H]4C=C[C@@H]([C@H]5C[C@@H]45)[C@@H]3C2=O)cc1)c1cc(Cl)cc(Cl)c1 | mouse | brain | oral | 20 mg/kg |  | 5000 nM
Cc1c(C(=O)O)ccc2c3n(nc12)[C@@H]1[C@H](C3)N(CC2CC2)[C@@]2(C(=O)Nc3cc(Cl)ccc32)[C@H]1c1cccc(Cl)c1F | female mouse | plasma | oral | 5 mg/kg |  | 7400 nM
Nc1ncn([C@H]2C[C@H](O)[C@@H](CO)O2)c(=O)n1 | female C57BL/6 mouse | plasma | oral | 0.4 mg/kg |  | 118 ng/mL
O=C(ONc1nc2nonc2nc1Nc1ccccc1F)c1ccc(OC(F)(F)F)cc1 | male C57BL/6 mouse | plasma | oral | 10 mg/kg |  | 1.9 nM
